Columns and labels:
[1] = target: T1, Voltage-dependent N-type calcium channel subunit alpha-1B (Homo sapiens, UniProt Q00975); experiment: Inhibition of Cav2.2-mediated calcium influx in HEK cells by FLIPR assay; type: cell-based, HEK293
Outline: (§1)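 Cav2.2 calcium-influx FLIPR assay; compounds screened for percent inhibition at single concentration, active ones titrated for IC50; values averaged over n ≥ 3.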
Target sequence in this assay (Q00975 whole entry): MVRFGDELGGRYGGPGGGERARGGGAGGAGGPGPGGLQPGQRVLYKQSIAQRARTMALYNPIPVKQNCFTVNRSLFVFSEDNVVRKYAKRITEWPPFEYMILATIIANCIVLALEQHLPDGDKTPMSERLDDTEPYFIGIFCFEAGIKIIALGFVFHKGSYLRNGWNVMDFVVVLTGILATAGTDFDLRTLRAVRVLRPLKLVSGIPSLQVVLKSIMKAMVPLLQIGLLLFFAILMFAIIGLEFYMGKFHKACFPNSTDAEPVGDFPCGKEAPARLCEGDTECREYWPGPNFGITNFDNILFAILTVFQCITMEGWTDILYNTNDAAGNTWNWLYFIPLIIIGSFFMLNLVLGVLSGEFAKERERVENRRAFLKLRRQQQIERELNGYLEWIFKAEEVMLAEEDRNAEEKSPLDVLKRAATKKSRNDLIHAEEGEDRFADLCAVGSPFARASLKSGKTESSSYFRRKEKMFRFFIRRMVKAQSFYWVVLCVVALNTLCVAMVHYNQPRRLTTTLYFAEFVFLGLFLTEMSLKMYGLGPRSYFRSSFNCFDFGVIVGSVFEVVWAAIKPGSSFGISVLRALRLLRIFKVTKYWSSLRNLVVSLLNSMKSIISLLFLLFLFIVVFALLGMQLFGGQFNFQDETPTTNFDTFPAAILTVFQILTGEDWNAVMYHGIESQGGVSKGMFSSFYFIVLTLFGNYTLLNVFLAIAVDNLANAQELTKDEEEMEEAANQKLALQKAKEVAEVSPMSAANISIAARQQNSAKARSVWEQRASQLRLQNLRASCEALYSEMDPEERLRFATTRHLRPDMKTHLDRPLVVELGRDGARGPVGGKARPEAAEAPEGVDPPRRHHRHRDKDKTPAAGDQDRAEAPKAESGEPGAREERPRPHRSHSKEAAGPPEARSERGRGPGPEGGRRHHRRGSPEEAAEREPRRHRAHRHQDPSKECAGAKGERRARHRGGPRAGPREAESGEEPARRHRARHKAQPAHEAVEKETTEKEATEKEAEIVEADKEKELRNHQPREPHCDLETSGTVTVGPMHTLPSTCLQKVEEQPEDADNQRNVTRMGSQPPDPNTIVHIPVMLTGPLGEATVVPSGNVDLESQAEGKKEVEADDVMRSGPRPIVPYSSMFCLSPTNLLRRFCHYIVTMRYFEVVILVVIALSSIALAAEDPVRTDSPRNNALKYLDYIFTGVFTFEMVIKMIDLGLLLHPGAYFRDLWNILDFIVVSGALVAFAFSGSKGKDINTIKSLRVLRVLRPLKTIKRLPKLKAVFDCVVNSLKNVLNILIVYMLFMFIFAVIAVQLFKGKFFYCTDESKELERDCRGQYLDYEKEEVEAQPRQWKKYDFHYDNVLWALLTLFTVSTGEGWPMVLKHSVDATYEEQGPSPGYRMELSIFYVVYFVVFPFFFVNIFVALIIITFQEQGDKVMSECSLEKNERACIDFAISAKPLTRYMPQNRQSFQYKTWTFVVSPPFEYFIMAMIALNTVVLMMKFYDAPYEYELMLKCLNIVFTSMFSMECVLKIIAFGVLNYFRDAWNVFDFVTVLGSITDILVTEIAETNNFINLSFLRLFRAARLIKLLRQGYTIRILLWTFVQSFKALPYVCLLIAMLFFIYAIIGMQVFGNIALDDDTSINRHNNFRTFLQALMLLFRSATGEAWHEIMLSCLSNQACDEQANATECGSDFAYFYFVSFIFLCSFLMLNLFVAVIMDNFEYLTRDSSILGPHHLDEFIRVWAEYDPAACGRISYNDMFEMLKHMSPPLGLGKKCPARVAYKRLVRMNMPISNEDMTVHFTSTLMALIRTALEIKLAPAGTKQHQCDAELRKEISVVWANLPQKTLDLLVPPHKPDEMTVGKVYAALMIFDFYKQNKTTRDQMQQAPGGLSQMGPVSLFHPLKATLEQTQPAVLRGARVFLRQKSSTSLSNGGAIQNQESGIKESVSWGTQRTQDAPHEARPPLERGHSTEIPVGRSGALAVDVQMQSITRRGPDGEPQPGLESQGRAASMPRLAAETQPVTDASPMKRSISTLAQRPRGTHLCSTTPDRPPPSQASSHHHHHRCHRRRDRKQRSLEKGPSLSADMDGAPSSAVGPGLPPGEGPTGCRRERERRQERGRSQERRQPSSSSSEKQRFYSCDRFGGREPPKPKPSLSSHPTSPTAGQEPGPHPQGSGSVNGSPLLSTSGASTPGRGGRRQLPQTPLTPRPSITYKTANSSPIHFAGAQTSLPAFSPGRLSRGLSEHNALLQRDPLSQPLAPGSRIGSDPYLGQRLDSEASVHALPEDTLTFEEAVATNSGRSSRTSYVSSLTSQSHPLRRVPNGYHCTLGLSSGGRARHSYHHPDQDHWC

hERG (KCNH2) = hERG (KCNH2) (Homo sapiens, UniProt Q12809); experiment: Displacement of [35S]MK-499 from human ERG at 10 uM relative to control; details: probe [35S]MK-499
Sequence of hERG (KCNH2) (Q12809 whole entry): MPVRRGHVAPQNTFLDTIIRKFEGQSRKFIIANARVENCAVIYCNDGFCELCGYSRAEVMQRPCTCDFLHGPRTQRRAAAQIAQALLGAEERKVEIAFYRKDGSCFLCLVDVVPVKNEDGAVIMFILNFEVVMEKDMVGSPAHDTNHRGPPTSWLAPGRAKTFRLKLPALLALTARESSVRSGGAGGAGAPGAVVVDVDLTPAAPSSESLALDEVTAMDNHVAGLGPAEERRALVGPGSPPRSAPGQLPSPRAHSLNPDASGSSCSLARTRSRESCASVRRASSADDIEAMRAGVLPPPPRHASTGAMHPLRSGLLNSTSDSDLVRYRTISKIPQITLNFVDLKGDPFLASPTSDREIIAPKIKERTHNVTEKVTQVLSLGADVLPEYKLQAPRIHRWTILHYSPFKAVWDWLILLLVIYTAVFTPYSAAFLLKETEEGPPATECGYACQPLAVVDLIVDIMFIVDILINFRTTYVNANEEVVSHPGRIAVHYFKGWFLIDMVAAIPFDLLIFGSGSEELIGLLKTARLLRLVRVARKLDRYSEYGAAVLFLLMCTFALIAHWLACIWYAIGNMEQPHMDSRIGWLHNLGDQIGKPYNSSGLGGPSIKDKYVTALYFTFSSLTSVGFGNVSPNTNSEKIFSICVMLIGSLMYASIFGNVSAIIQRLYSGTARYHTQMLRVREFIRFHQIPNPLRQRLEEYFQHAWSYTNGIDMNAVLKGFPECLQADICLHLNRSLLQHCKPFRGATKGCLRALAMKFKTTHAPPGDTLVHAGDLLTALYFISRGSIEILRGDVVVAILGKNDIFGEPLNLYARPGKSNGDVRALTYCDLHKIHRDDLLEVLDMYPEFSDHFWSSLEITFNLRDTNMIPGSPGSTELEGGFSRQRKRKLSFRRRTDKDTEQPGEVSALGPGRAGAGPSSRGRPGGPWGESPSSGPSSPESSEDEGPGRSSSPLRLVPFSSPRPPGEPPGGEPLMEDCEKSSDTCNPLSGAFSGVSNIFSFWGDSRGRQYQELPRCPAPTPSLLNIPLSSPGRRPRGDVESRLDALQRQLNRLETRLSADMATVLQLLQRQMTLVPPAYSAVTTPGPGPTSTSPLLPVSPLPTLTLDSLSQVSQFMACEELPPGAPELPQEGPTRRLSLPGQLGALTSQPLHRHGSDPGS
Outline: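 hERG binding assessed by displacement of [35S]MK-499; percent inhibition at 10 μM test compound.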

CYP3A4 = CYP3A4 (Homo sapiens, UniProt P08684); experiment: Inhibition of CYP3A4 (unknown origin) at 10 uM relative to control; type: ADME
Sequence of CYP3A4 (P08684 whole entry): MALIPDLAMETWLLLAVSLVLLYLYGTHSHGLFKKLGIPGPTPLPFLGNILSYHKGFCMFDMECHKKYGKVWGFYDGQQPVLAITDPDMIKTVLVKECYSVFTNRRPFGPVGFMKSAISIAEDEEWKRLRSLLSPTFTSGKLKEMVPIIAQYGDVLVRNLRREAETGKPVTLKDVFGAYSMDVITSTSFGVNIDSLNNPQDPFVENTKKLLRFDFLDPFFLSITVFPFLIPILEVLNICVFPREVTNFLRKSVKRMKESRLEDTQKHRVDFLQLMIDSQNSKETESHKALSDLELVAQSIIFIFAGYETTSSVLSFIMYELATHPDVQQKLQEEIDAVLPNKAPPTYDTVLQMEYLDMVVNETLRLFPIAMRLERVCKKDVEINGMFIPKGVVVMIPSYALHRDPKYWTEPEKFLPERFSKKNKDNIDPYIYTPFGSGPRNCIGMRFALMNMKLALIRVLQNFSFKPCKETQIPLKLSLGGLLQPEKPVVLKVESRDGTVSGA

[2] = target: T2, Nuclear receptor subfamily 1 group I member 2 (Homo sapiens, UniProt O75469); experiment: Activation of PXR (unknown origin)
T2 sequence (O75469 whole entry): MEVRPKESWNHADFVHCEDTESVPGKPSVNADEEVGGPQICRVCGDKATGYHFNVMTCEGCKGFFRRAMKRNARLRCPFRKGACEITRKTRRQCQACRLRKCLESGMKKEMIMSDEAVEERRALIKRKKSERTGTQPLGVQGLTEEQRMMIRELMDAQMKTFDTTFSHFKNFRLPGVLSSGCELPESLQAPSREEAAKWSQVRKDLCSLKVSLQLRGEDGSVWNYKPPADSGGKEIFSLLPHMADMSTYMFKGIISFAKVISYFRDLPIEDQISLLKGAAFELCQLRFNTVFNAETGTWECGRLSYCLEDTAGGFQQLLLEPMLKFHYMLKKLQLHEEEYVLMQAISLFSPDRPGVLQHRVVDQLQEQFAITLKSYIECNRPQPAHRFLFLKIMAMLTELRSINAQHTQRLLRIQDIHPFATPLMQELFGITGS

[3] = Metabolic stability in rat liver microsomes assessed as compound remaining at 10 uM after 1 hr in presence of NADPH; type: ADME; details: read-out: Stability
Outline: (§2)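 Liver microsomes (rat or human) incubated with compound and NADPH for 1 h; percent of parent remaining. Table footnote gives 10 μM compound, 1 mM NADPH, 1 mg/mL protein; text gives 1 μM substrate, 1 mg/mL protein.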

Liver microsome [4] = experiment: Drug metabolism in human liver microsomes assessed as 3-(trifluoromethyl)-benzenesulfonamide level after 1 hr in presence of NADPH; type: ADME
Liver microsome [5] = experiment: Drug metabolism in rat liver microsomes assessed as 3-(trifluoromethyl)-benzenesulfonamide level after 1 hr in presence of NADPH; type: ADME
[6] = Metabolic stability in human liver microsomes assessed as compound remaining at 10 uM after 1 hr in presence of NADPH; type: ADME; details: read-out: Stability; outline: as §2
Rattus norvegicus [7] = experiment: Normalized AUC in rat whole blood assessed as 3-(trifluoromethyl)-benzenesulfonamide level at 3 mg/kg, po; type: ADME, organism-based; parameters: dose 3 mg/kg, route oral; details: in vivo
Outline: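 Rats given a single 3 mg/kg oral dose of parent; whole-blood levels of parent and sulfonamide metabolite followed over time, n = 2 rats. Metabolite AUC normalized to dose (μM·h·kg/mg).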

Rattus norvegicus [8] = experiment: Normalized AUC in rat whole blood at 3 mg/kg, po; type: ADME, organism-based; parameters: dose 3 mg/kg, route oral; details: in vivo
Outline: (§3)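 Rats dosed 3 mg/kg orally and 1 mg/kg intravenously; PK parameters derived from whole-blood concentrations. Normalized oral AUC given in μM·h·kg/mg, clearance in mL/min/kg, plus half-life and oral bioavailability.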

[9] = target: T1, Voltage-dependent N-type calcium channel subunit alpha-1B; experiment: Inhibition of Cav2.2-mediated calcium influx in HEK cells at 10 uM by FLIPR assay relative to control; type: cell-based; details: HEK293, 1 uM, in the assay text read “at 1 uM” for “at 10 uM”; outline: as §1
Target sequence in this assay (Q00975 whole entry, looked up): as the sequence (Q00975 whole entry) above

Rattus norvegicus [10] = experiment: Antinociceptive activity in rat inflammatory pain model assessed as reversal of CFA-induced mechanical allodynia at 30 mg/kg, po after 1 hr; type: functional
Outline: (§4)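 Rats given intraplantar complete Freund's adjuvant in the hind paws to induce inflammatory pain; mechanical allodynia assessed 1 and 3 h after a single oral dose. Percent reversal per rat calculated as (postdose − predose)/(preinjury − predose), averaged over n = 6 rats.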

[11] = Oral bioavailability in rat at 3 mg/kg; type: ADME, organism-based; details: in vivo; outline: as §3
Rattus norvegicus [12] = experiment: Antinociceptive activity in rat inflammatory pain model assessed as reversal of CFA-induced mechanical allodynia at 30 mg/kg, po after 3 hrs; type: functional; outline: as §4
[13] = Clearance in rat at 3 mg/kg, po and 1 mg/kg, iv; type: ADME, organism-based; details: in vivo; outline: as §3
Rattus norvegicus [14] = experiment: Antinociceptive activity in rat inflammatory pain model assessed as reversal of CFA-induced mechanical allodynia at 10 mg/kg, po after 3 hrs; type: functional; outline: as §4
Rattus norvegicus [15] = experiment: Antinociceptive activity in rat inflammatory pain model assessed as reversal of CFA-induced mechanical allodynia at 10 mg/kg, po after 1 hr; type: functional; outline: as §4

Compound | IC50 [1] | inhibition at 10 µM (hERG (KCNH2)) | inhibition at 10 µM (CYP3A4) | EC50 [2] | also measured
CS(=O)(=O)c1ccc(Cl)c(C(=O)N2CCC(N(C3CC3)S(=O)(=O)c3cccc(C(F)(F)F)c3)CC2)c1 | 340 nM | 49% | 69% | 2700 nM | –
CS(=O)(=O)c1ccc(C(=O)N2CCC(N(C3CC3)S(=O)(=O)c3cccc(C(F)(F)F)c3)CC2)c(OC(F)(F)F)c1 | 48 nM | 63% | 16% | 1700 nM | –
CC(C1CCN(C(=O)c2ccc(S(C)(=O)=O)cc2OC(F)(F)F)CC1)S(=O)(=O)c1cccc(C(F)(F)F)c1 (stereo in doubt; 30 en-1) | 88 nM | – | – | – | –
CS(=O)(=O)c1cc(C#N)ccc1C(=O)N1CCC(N(C2CC2)S(=O)(=O)c2cccc(C(F)(F)F)c2)CC1 | 450 nM | 66% | 86% | 8400 nM | –
CS(=O)(=O)c1ccc(C(=O)N2CCC(N(C3CC3)S(=O)(=O)c3cccc(C(F)(F)F)c3)CC2)c(Cl)c1 | 290 nM | 32% | 78% | 10800 nM | –
CS(=O)(=O)c1ccc(C(=O)N2CC(N(C3CC3)S(=O)(=O)c3cccc(C(F)(F)F)c3)C2)c(C(F)(F)F)c1 | 270 nM | – | – | – | remaining at 1 h, 10 µM [3]: 72%; Drug metabolism (Liver microsome [4]): 0.45 µM; Drug metabolism (Liver microsome [5]): 0.04 µM; remaining at 1 h, 10 µM [6]: 78%
CS(=O)(=O)c1ccc(C(=O)N2CCC3(CCN(S(=O)(=O)c4cccc(C(F)(F)F)c4)CC3)C2)c(C(F)(F)F)c1 | 310 nM | – | – | – | remaining at 1 h, 10 µM [3]: 3.8%; Drug metabolism (Liver microsome [4]): 5.13 µM; Drug metabolism (Liver microsome [5]): 0.18 µM; remaining at 1 h, 10 µM [6]: 4.2%
CC1(N(C2CC2)S(=O)(=O)c2cccc(C(F)(F)F)c2)CCN(C(=O)c2cc(F)ccc2S(C)(=O)=O)CC1 | 710 nM | – | – | – | Drug metabolism (Liver microsome [4]): 0.04 µM; Drug metabolism (Liver microsome [5]): 0.06 µM
CC(C1CCN(C(=O)c2ccc(S(C)(=O)=O)cc2OC(F)(F)F)CC1)S(=O)(=O)c1cccc(C(F)(F)F)c1 (stereo in doubt; 30 en-2) | 370 nM | – | – | – | –
CS(=O)(=O)c1cc(C(F)(F)F)ccc1C(=O)N1CCC2(CCN(S(=O)(=O)c3cccc(C(F)(F)F)c3)CC2)C1 | 72 nM | – | – | – | remaining at 1 h, 10 µM [3]: 12%; AUC/dose (Rattus norvegicus [7]): 218 µM·kg·h/mg; AUC/dose (Rattus norvegicus [8]): 0.022 µM·kg·h/mg; remaining at 1 h, 10 µM [6]: 8.5%
CS(=O)(=O)c1ccc(C(=O)N2CCC(N(C3CC3)S(=O)(=O)c3cccc(C(F)(F)F)c3)CC2)c(F)c1 | 350 nM | 78% | – | 6800 nM | –
CS(=O)(=O)c1ccc(F)cc1C(=O)N1CCC2(CCN(S(=O)(=O)c3cccc(C(F)(F)F)c3)CC2)C1 | 190 nM | – | – | – | –
CS(=O)(=O)c1cc(C(F)(F)F)ccc1C(=O)N1CCC(N(C2CC2)S(=O)(=O)c2cccc(C(F)(F)F)c2)CC1 | 27 nM | 43% | 78% | 4300 nM | –
CS(=O)(=O)c1ccc(F)cc1C(=O)N1CC(N(C2CC2)S(=O)(=O)c2cccc(C(F)(F)F)c2)C1 | 970 nM | – | – | – | –
NC(=O)c1ccc(C(=O)N2CCC(N(C3CC3)S(=O)(=O)c3cccc(C(F)(F)F)c3)CC2)c(C(F)(F)F)c1 | 760 nM | 32% | 61% | 1900 nM | –
CS(=O)(=O)c1ccc(C(=O)N2CCC(N(C3CC3)S(=O)(=O)c3cccc(C(F)(F)F)c3)CC2)c(C(F)(F)F)c1 | 21 nM | 58% | 75% | 2800 nM | –
CS(=O)(=O)c1ccc(C(=O)N2CCC(N(C(=O)c3cccc(C(F)(F)F)c3)C3CC3)CC2)c(OC(F)(F)F)c1 | – | – | – | – | inhibition [9]: 48%
CN(C1CCN(C(=O)c2ccccc2S(C)(=O)=O)CC1)S(=O)(=O)c1cccc(C(F)(F)F)c1 | 460 nM | – | – | – | remaining at 1 h, 10 µM [3]: 18%; Drug metabolism (Liver microsome [4]): 0.95 µM; Drug metabolism (Liver microsome [5]): 0.08 µM; remaining at 1 h, 10 µM [6]: 26%
C[C@H]1[C@H](N(C2CC2)S(=O)(=O)c2cccc(C(F)(F)F)c2)CN1C(=O)c1ccc(S(C)(=O)=O)cc1Cl (racemic) | 48 nM | – | – | – | remaining at 1 h, 10 µM [3]: 4.7%; Drug metabolism (Liver microsome [4]): 0.83 µM; AUC/dose (Rattus norvegicus [7]): 64 µM·kg·h/mg; Drug metabolism (Liver microsome [5]): 0.11 µM; AUC/dose (Rattus norvegicus [8]): 0.017 µM·kg·h/mg; remaining at 1 h, 10 µM [6]: 5.3%
C[C@@H]1[C@H](N(C2CC2)S(=O)(=O)c2cccc(C(F)(F)F)c2)CN1C(=O)c1cc(F)ccc1S(C)(=O)=O (racemic) | 380 nM | – | – | – | –
CS(=O)(=O)c1ccc(C(=O)N2CCC(CS(=O)(=O)c3cccc(C(F)(F)F)c3)CC2)c(OC(F)(F)F)c1 | 360 nM | – | – | – | –
NS(=O)(=O)c1cccc(C(F)(F)F)c1 | > 10000 nM | – | – | – | Efficacy (Rattus norvegicus [10]): 53%; bioavailability [11]: 46%; Efficacy (Rattus norvegicus [12]): 44%; clearance [13]: 0.31 mL/min/kg; AUC/dose (Rattus norvegicus [8]): 111 µM·kg·h/mg
NC(=O)c1ccc(C(=O)N2CCC(N(C3CC3)S(=O)(=O)c3cccc(C(F)(F)F)c3)CC2)c(OC(F)(F)F)c1 | 390 nM | 41% | 60% | > 10000 nM | –
C[C@H]1[C@H](N(C2CC2)S(=O)(=O)c2cccc(C(F)(F)F)c2)CN1C(=O)c1cc(F)ccc1S(C)(=O)=O (racemic) | 430 nM | – | – | – | –
CS(=O)(=O)c1ccc(C#N)cc1C(=O)N1CCC(N(C2CC2)S(=O)(=O)c2cccc(C(F)(F)F)c2)CC1 | 670 nM | 41% | 59% | 5000 nM | –
CS(=O)(=O)c1ccc(F)cc1C(=O)N1CCC(N(C2CC2)S(=O)(=O)c2cccc(C(F)(F)F)c2)C1 (racemic) | 370 nM | – | – | – | –
CS(=O)(=O)c1ccc(F)cc1C(=O)N1CCC(N(C2CC2)S(=O)(=O)c2cccc(C(F)(F)F)c2)CC1 | – | – | 75% | – | Drug metabolism (Liver microsome [4]): 0.03 µM; Efficacy (Rattus norvegicus [14]): 38%; Drug metabolism (Liver microsome [5]): 0.01 µM; Efficacy (Rattus norvegicus [15]): 43%
CCN(C1CCN(C(=O)c2ccccc2OC(F)(F)F)CC1)S(=O)(=O)c1cccc(C(F)(F)F)c1 | 470 nM | – | – | – | remaining at 1 h, 10 µM [3]: 3.4%; Drug metabolism (Liver microsome [4]): 1.16 µM; Drug metabolism (Liver microsome [5]): 0.08 µM; remaining at 1 h, 10 µM [6]: 30%

Source: ChEMBL document CHEMBL3091454, “Improved Cav2.2 Channel Inhibitors through a gem-Dimethylsulfone Bioisostere Replacement of a Labile Sulfonamide” (ACS Med Chem Lett, 2013)
